Efflux pump mplx: inhibitors of Candida efflux pumps in yeast, primary screen, S. cerevisiae, Nile Red, multiplex; 330,000 tested, 0.44% active; inhibition, % at 10 µM; S. cerevisiae Candida pump triplex;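 active means plate passing quality check with inhibition over a set limit, or well fluorescence over plate mean plus 4 SD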;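 further: Nile Red retained in pooled yeast measured as flow cytometry median fluorescence; 0% = buffer negative control and 100% = Enniatin B positive control; higher means more Nile Red kept so more efflux inhibition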
CSC inhib: cancer stem cell viability inhibitors, primary screen, luminescence; cancer stem cell-like cells viability; inhibition, % at 7.5 µM; 300,000 tested, 1.1% active; AID 2717, 2010; in the data active means inhibition above about 75%; tested in HMLE shEcad cells
T cruzi inh: inhibitors of intracellular T. cruzi growth, primary screen, luminescence, NIH3T3 host cells. T. cruzi beta-gal in NIH3T3, 90 h. inhibition, % (no concentration beside the values). 300,000 tested, 1.4% active. AID 1885, 2009;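 active means mean inhibition across valid replicates above about 55%, limit read from the data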;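 further: signal also drops with host cell toxicity which is not excluded here; 0% = plate median of DMSO wells and 100% = zero luminescence signal; higher percent means less beta-gal luminescence so fewer parasites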
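System: mouse NIH/3T3 fibroblasts infected with β-gal-expressing T. cruzi Tulahuen C4 / Input: NIH/3T3 cells, 5,000 per well / Buffer or medium: Low-serum DMEM with 2% FBS / Probe or stimulus: 5000 reporter trypomastigotes per well / Schedule: ≥90 h infection period, 3 h prior cell attachment / Measured by: GalScreen luminescence, 60 min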
Beta apoptosis: inhibitors of cytokine-induced beta cell apoptosis, primary screen, luminescence; INS-1E cytokine-induced death, ATP luminescence, 48 h; percent of positive-control rescue, neutral wells zero; protection from apoptosis, % (no concentration beside the values); 300,000 tested, 0.8% active;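 active means Every replicate reaches about 75%, or at least half do and their mean reaches it too, limit read from the data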;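 further: 0% = cytokine-treated negative control wells and 100% = positive control rescue; higher means more ATP so stronger rescue from cytokine killing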
WT yeast gro inh: growth inhibition of WT strain, primary screen, mitochondrial fusion inhibitor project, WT and mutant strains, chemical genetic; mitochondrial fusion phenotypic screen; inhibition, % at 10 µM; 190,000 tested, 2.1% active; AID 1362, 2008; in the data active means inhibition above about 58%; tested in S. cerevisiae
SUMO Mot1 rescue: yeast Mot1-301 growth rescue at high temperature, primary screen, SUMOylation pathway inhibitor project, S. cerevisiae, ATP luminescence, 38.5C; 320,000 tested, 1% active; growth rescue, % at 18.8 µM; S. cerevisiae Mot1-301 growth rescue; percent above DMSO median, 100 means doubled; AID 2716, 2010;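 active means every valid replicate shows activation above 250% relative to neutral control wells; inactive means the rest, any valid replicate at or below 250%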;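 further: OY570 slx delta 5 strain wells were the positive control but not used for scaling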
* hit, by the source's call; ? = inconclusive; nt = no result given. Hits are enriched below; roughly 4.8% of the tested compounds scored in any of these assays.

SMILES	Efflux pump mplx	CSC inhib	T cruzi inh	Beta apoptosis	WT yeast gro inh	SUMO Mot1 rescue
Cc1sc2ncnc(NC3CCN(Cc4ccccc4)CC3)c2c1C	-0.1	21.6	58.2*	77.1*	2.4	3.0
CC1=NNC(=O)/C1=C\c1cn(-c2ccccc2)nc1-c1cccs1	0.2	81.3*	-8.5	98.8*	84.7	-11.0
CCN(CC)CCOC(=O)c1ccc(NC(=O)c2ccc(Cl)c(S(=O)(=O)N3CCCCCC3)c2)cc1	0.0	76.9*	2.8	4.3	40.3	-0.6
Cc1ccc(-n2nc(C)c3c(C)c(CCC(=O)NCC4CCCO4)c(=O)n(C)c32)cc1 (configuration not stated)	0.1	1.2	63.4*	6.0	nt	-19.6
CCOC(=O)C1CCN(C(=O)C2COc3ccccc3O2)CC1 (configuration not stated)	0.0	-10.2	-0.4	0.4	nt	-13.3
CC1=CC(C)(C)N2C(=O)C3(C(C#N)=C(N)Oc4cc(C)oc(=O)c43)c3cc(C)cc1c32 (configuration not stated)	0.0	0.7	54.9*	-1.4	nt	-5.2
Cc1ccc(C(=O)NC(=S)N(C)C2CCCCC2)cc1Br	-2.8	23.0	59.9*	8.0	nt	-16.1
Cc1cc(C)c(NC(=O)CCCn2c(=O)oc3ccccc32)c(C)c1	0.0	-12.6	nt	1.3	nt	-2.3
Cc1ccc(/C=N/NC(=O)c2nnn(-c3nonc3N)c2CSc2ccc(Cl)cc2)o1	0.3	-11.8	-6.9	-4.5	nt	-69.9
CC1CN(C(=O)CCC(=O)NCc2ccccn2)c2ccccc2O1 (configuration not stated)	0.2	-7.3	-11.8	-3.2	nt	-8.0
O=C1N/C(=N\N=C\c2cccs2)SC1Cc1cccc(Cl)c1Cl (configuration not stated)	-0.1	50.1	-51.0	3.6	52.4	11.0
O=C(C1CCN(S(=O)(=O)N2CCCCC2)CC1)N1CCCCC1	0.0	-1.3	4.5	-5.0	-1.6	8.1
O=c1[nH]c(=O)c2cc([N+](=O)[O-])cc([N+](=O)[O-])c2[nH]1	0.0	-7.5	71.8*	-11.2	-14.4	nt
COc1ccc(S(N)(=O)=O)cc1-c1nnc2c3ccccc3c(C)nn12	0.0	-8.5	1.0	5.0	nt	304.4*
CC(C)(C)C1CCc2c(sc(NC(=O)CSc3ncn[nH]3)c2C#N)C1 (configuration not stated)	-0.1	93.2*	22.5	16.2	93.1*	86.5
COc1ccc(N2CCN(CC(=O)Nc3ccccc3C(=O)NCc3ccccc3)CC2)cc1	-0.1	nt	nt	nt	nt	nt
CCc1cc(=O)oc2c(C)c(OCC(=O)NCCCN3CCCC3=O)ccc12	0.1	0.8	-14.7	3.5	nt	-7.3
COc1ccccc1NS(=O)(=O)c1cc(NC(=O)COc2ccccc2F)ccc1N1CCOCC1	-0.2	nt	nt	40.0	nt	-11.2
O=C(Nc1c(F)c(F)c(F)c(F)c1F)NC1CCCCC1	-0.1	-7.3	-5.6	7.5	13.4	698.6*
CC(=O)Nc1ccc(OCCCNC(=O)c2c(-c3ccccc3)noc2C)cc1	0.1	-1.2	-4.4	7.6	nt	7.7
Cc1cc(=O)[nH]c(N=N/C(=N/Nc2ccc(O)cc2)c2ccccc2)n1	-0.1	-10.6	40.1	11.0	42.5	-16.7
O=S(=O)(NCC(c1cccnc1)N1CCN(c2ccc(F)cc2)CC1)c1ccccc1 (configuration not stated)	0.0	-3.2	58.7*	1.9	nt	68.9
O=C1[C@@H]2Cc3c([nH]c4ccccc34)C(c3cccc([N+](=O)[O-])c3)N2C(=O)CN1C1CCN(Cc2ccccc2)CC1 (some centres not stated)	0.1	55.1	70.9*	4.7	nt	-12.9
CC1CCc2nc(NC(=O)CN3CCN(c4ccc(F)cc4)CC3)sc2C1 (configuration not stated)	0.1	5.2	18.9	-8.7	67.1*	-15.6
On1c2c(c3c4nonc4ccc31)CCCC2	-0.1	-9.9	-15.8	-9.2	73.9*	-8.7
SMILES	Efflux pump mplx	CSC inhib	T cruzi inh	Beta apoptosis	WT yeast gro inh	SUMO Mot1 rescue
O=C(CCc1nnc2ccc(NCc3ccco3)nn12)Nc1ccc(F)cc1F	0.0	-5.0	1.4	-1.2	nt	-8.2
CCCCn1c(N)c(C(=S)NC(=O)CC(C)(C)C)c(=O)n(C)c1=O	0.0	nt	8.2	-5.4	68.2*	-13.3
C=CCn1c(O)c(N=NC(=S)Nc2ccc(OC)cc2)c2ccccc21	-0.3	26.0	43.2	12.1	3.5	1.4
Cc1ccc(NC(=S)N/N=C/c2ccc([N+](=O)[O-])s2)cc1	0.4	0.8	63.3*	?	73.5	120.4
Cc1nn(C)c(Oc2ccc(Cl)cc2)c1C(=O)Nc1ccc(F)cc1F	0.1	-10.8	8.5	9.6	-3.4	312.2*
COCCCN1CC(=O)N2C(c3ccc(OC)c(OC)c3)c3[nH]c4ccccc4c3C[C@H]2C1=O (some centres not stated)	-0.1	10.9	3.4	8.2	nt	305.2*
CC(C)(C)[C@@H]1C=C(C(=O)N2CCN(Cc3ccccc3)CC2)O[C@H](OCc2ccc(CO)cc2)C1	nt	4.6	16.5	3.1	70.2*	-5.8
Cc1ccsc1/C=N/NC(=S)NCCc1ccccc1	0.8	30.2	0.2	4.7	69.0*	1.3
O=C(c1ccccc1)c1nn(-c2ccc(Cl)cc2)cc1C(=O)c1cc2ccccc2oc1=O	0.2	28.9	-9.1	8.0	-2.0	nt
COc1ccc(CCNc2cc(N3CCN(C(=O)c4ccc(C)cc4)CC3)ccc2[N+](=O)[O-])cc1OC	0.1	16.7	-4.3	90.1*	-8.0	250.1
O=C(CSc1ccccc1)N1CCN(c2ccc(F)cc2)CC1	0.0	-2.5	3.8	-2.1	nt	-18.5
NC(=O)COc1ccc(/C=N\NC(=O)CC(=O)NCCc2ccccc2)cc1	-0.1	-6.9	-6.4	2.0	nt	40.2
CCc1nc2sc3c(c2c(=O)n1CCO)CCC3	-0.1	-13.1	-8.0	1.2	nt	-3.8
CCOC(=O)Cc1csc(NC(=S)NC(=O)C(C)(C)C)n1	0.1	-1.0	17.2	4.5	5.3	-21.7
Cc1cccc(-c2nnc3sc(-c4ccccc4C)nn23)c1	0.2	nt	39.7	18.9	68.5*	104.7
COc1cc(C(=O)Nc2nc(-c3ccc(C)cc3)cs2)ccc1OCC(=O)N1CCOCC1	0.4	-13.4	54.7*	7.3	13.3	1.5
O=C(c1n[nH]c2ccccc12)N1CCN(S(=O)(=O)c2ccc3ccccc3c2)CC1	-0.2	-5.8	2.1	-5.0	77.4*	-10.8
c1ccc(-c2noc(CC3CCCCC3)n2)nc1	0.0	-8.1	-15.6	2.0	10.0	-3.9
FC(F)(F)c1ccc(CN2C[C@@H]3C(c4ccccc4)C4(c5cccnc5)CC3(C4)[C@H]2c2ccccc2)cc1 (some centres not stated)	0.1	63.0	46.7	13.1	nt	17.4

Bioassay records: PubChem, several laboratories
